In the library only some 5.1% were active in any assay of this set; here they are far more common.
SF1 activator = activators of human nuclear receptor SF-1; CHO-K1 Gal4-SF-1 LBD luciferase reporter; % increase over DMSO SF-1-specific signal; activation, % at 10 µM; hit rate 1.9% among 65,000; AID 522;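 active = activation above the mean activation of all tested compounds plus 3 SD, cut at about 50% in these data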
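material = CHO-K1 cells with Gal4–hSF-1 LBD chimera plus Gal4-driven luciferase | compound = 10 µM single point, 1% DMSO | incubation = 20 h compound exposure at 37 °C after 1 h cell settling | measured by = SteadyLite luciferase luminescence | evaluation = percent activation relative to DMSO median and mock-transfected background | control set = DMSO negative control and −SF1 background wells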
ERa SRC1 pot = enhances coactivator binding to human estrogen receptor alpha; TR-FRET ERalpha-LBD/SRC-Cy5 coactivator binding, 2 h; 100 = basal binding, no effect; coactivator binding (% of control), % at 25.6 µM; hit rate 1.3% among 86,000; AID 639; in the data active = activity above about 200%;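 note: binding measured in presence of low estradiol as agonist stimulus; 0% = peptide alone without receptor and 100% = receptor with peptide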
BAP1 inh = inhibitors of human BAP1 deubiquitinase | Q92560 | recombinant BAP1, Ub-AMC hydrolysis fluorescence kinetic; hits give low values | calls only at 20 µM | hit rate 0.48% among 72,000 | AID 436;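 active = activity remaining at or below 50% of control, provided the compound also passes the data quality filters; inactive = the rest, including low values that fail the filters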;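 note: 100% = DMSO wells rate and 0% = substrate alone blank rate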
RORa activator = activators of human nuclear receptor RORA; P35398; CHO-K1 Gal4-RORA LBD luciferase reporter, luminescence; percent increase over mock-subtracted basal signal; activation, % at 10 µM; hit rate 1.5% among 65,000; AID 560;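 active = activation above the mean of all tested compounds plus 3 SD, cut at about 49% in these data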;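 note: 0% = DMSO-treated RORA cells and 100% = added signal equal to DMSO minus mock-transfected cells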
ERa coact inh = ER-alpha (human) coactivator binding inhibition. P03372. TR-FRET ER-alpha LBD / SRC-1 peptide, estradiol-bound. inhibition, % at 25.6 µM. hit rate 1.7% among 86,000. AID 629; in the data active = inhibition above about 50%;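 note: 0% = receptor plus peptide control and 100% = peptide only without receptor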
ERb SRC1 inh = ER-beta (human) coactivator binding inhibition. TR-FRET ER-beta LBD / SRC1-Cy5 peptide binding; receptor agonist-loaded with 1 µM estradiol. inhibition, % at 25.6 µM. hit rate 1.3% among 86,000. AID 633;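 active = compounds whose percent inhibition of the receptor-coactivator binding signal exceeds about 50% in the single-dose screen, limit read from the data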;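 note: 0% = receptor plus peptide wells without compound and 100% = peptide-only wells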
Target sequence (Q92731 whole entry, looked up, the tested form may be a part): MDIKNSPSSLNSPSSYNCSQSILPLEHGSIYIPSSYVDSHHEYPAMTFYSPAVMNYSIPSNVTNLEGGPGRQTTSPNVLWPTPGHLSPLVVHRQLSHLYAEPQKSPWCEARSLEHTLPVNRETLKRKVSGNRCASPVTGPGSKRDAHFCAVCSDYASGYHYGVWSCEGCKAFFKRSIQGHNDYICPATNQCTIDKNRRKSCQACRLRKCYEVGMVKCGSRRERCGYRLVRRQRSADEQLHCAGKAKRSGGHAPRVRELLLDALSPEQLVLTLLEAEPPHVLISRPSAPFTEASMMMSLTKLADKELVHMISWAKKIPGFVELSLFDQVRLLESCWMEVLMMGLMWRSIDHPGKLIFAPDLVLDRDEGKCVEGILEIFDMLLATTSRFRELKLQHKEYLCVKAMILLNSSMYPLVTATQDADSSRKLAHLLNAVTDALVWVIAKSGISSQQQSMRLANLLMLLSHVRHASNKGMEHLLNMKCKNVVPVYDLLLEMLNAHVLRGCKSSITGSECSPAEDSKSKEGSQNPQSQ
An asterisk follows results filed as active; i = inactive; nt = no result shown; + = active, no number; [ ] = another dose, or the depositor's remark.

SMILES | SF1 activator | ERa SRC1 pot | BAP1 inh | RORa activator | ERa coact inh | ERb SRC1 inh
Cc1nc2ccc3nc(NC(=O)c4ccc(C#N)cc4)sc3c2s1 | nt | nt | i | nt | nt | nt
COc1ccc2c(=O)c3c(=O)n(Cc4ccco4)c(-c4ccco4)nc3oc2c1 | nt | 49 | nt | nt | 75*[fluorescence artefact?] | 60*
COc1ccc(C(=O)c2ccc(N3CCN(C(=O)c4ccc(F)cc4)CC3)c(F)c2)cc1Br | nt | 292*[fluorescence artefact?] | nt | nt | 24 | 22
CCOc1ccc(C2NC(=O)NC(C)=C2C(=O)OC(C)C)cc1 (configuration not stated) | nt | nt | i | nt | nt | nt
Cc1ccc(C(=O)COC(=O)c2ccc(F)cc2)cc1[N+](=O)[O-] | nt | nt | i | nt | nt | nt
Cc1ccc(OCC(=O)Nc2cccc(-c3nnc(-c4ccccc4)o3)c2)cc1 | 12 | nt | nt | 13 | nt | nt
O=C(Cc1ccccc1)Nc1ccc(-c2nc3ccccc3[nH]2)cc1 | nt | nt | i | nt | nt | nt
COc1ccc(C(=O)c2c(C(F)(F)F)oc3c2C(=O)c2ccccc2C3=O)cc1 | nt | 114 | nt | nt | 1 | 68*
Cc1ccc2c(c1)cc(CN(CCc1ccccc1)C(=O)N1CCOCC1)c1nnnn12 | 8 | 113 | i | 13 | 65*[fluorescence artefact?] | -4
COc1ccccc1C(=O)Nc1cc(-c2nc3cc(Cl)ccc3o2)ccc1C | nt | nt | i | nt | nt | nt
C=C(C)COc1ccc(-c2n[nH]c(C)c2Oc2ccccc2OC)c(O)c1 | -5 | 82 | i | -10 | -2 | 9
Cc1cccc(-n2c(SCCC(=O)O)nnc2-c2cccs2)c1C | 0 | 93 | i | -4 | 0 | 50*
O=C(c1ccccc1)c1ccc(OCC(O)CN2CCN(S(=O)(=O)N3CCCCC3)CC2)cc1 (configuration not stated) | nt | 93 | nt | nt | -2 | -8
Clc1ccccc1-c1nc(-c2cccnc2)no1 | 47 | 98 | i | 40 | -5 | -8
O=C(Nc1nc(-c2ccc3ccccc3c2)cs1)c1cc([N+](=O)[O-])ccc1Cl | nt | nt | i | nt | nt | nt
CCOc1ccc(C(=O)Nc2cc(-c3nc4ccccc4[nH]3)ccc2C)cc1Cl | nt | nt | i | nt | nt | nt
Cc1ccc(S(=O)(=O)C(C#N)c2nc3ccccc3nc2N2CCCCC2)cc1 (configuration not stated) | 12 | 60 | i | -6 | 4 | 3
CC(C)(C)NC(=O)Cn1nnc(-c2ccccc2NC(=O)c2ccco2)n1 | nt | 124 | nt | nt | 12 | -3
Cc1nc2c(cc(Oc3ccc(S(=O)(=O)N4CCOCC4)cn3)c3ccsc32)s1 | 53* | 118 | i | 35 | 5 | -3
CCC(C)c1ccc2oc(-c3ccc(NC(=O)Cn4cnc5c(=O)n(C)c(=O)n(C)c54)cc3)nc2c1 (configuration not stated) | 18 | 99 | nt | 38 | 72*[fluorescence artefact?] | 43
Cc1nc2c(Br)c3nc(C(F)(F)F)[nH]c3c(Br)c2[nH]1 | -14 | 68 | i | -13 | 38 | 74*[fluorescence artefact?]
CCN1C(=O)CC(C(=O)NC)SC1=Nc1cc(Cl)c(O)c(Cl)c1 (configuration not stated) | -10 | 81 | i | 4 | 31 | 50*[fluorescence artefact?]
COc1ccc(C(=O)Nc2nnc(-c3ccco3)s2)cc1 | nt | 463*[fluorescence artefact?] | nt | nt | 4 | 30
O=c1oc2ccc(Br)cc2cc1-c1nc(-c2ccc(Br)cc2)cs1 | nt | nt | i | nt | nt | nt
COC(=O)C1=C(O)/C(=C\c2ccc(CNC(=O)C(=O)Nc3ccc(C)cc3)o2)N=C1C | nt | 37 | nt | nt | 72*[fluorescence artefact?] | 43
SMILES | SF1 activator | ERa SRC1 pot | BAP1 inh | RORa activator | ERa coact inh | ERb SRC1 inh
Cc1ccc2cc(C#N)c(N3CCN(C)CC3)nc2c1 | nt | 98 | nt | nt | -3 | 1
Oc1c(C=Nc2cccc3cccnc23)sc2ccccc12 | nt | 64 | nt | nt | 79* | 51*[fluorescence artefact?]
CC(C)=CCC/C(C)=C/CC/C(C)=C/CSc1ccccc1C(=O)O | nt | nt | + | nt | nt | nt
CSc1nc(-c2ccccc2)nc2[nH]ccc(=O)c12 | 11 | 317* | i | 4 | 52*[fluorescence artefact?] | 25
O=C(Nc1cccc(Cl)c1)NC1CCCCC1 | 59* | nt | i | 54* | nt | nt
CC(=O)N(C)c1ccc(NC(=O)c2ccco2)cc1 | 50* | 116 | i | 33 | -8 | -13
CC1=CCC2CC1NC(=O)CCOCCC(=O)NC2(C)C (configuration not stated) | nt | nt | i | nt | nt | nt
Cc1ccc(-c2cc(C(=O)NCc3ccco3)c3ccccc3n2)o1 | -13 | 25 | i | -18 | 82* | 73*
Cc1cc(NC(=O)c2cccc(C(=O)Nc3cc(C)on3)n2)no1 | 12 | 292* | i | 2 | 16 | 11
COC(=O)CN1C(c2ccc(O)cc2)Nc2ccc(Br)cc2C1c1ccccc1 (configuration not stated) | nt | nt | i | nt | nt | nt
Cc1cc(C(=O)OCC(=O)c2ccc(Br)s2)no1 | 19 | 58 | i | -19 | 58* | 48
Cc1nc2ccc3nc(NC(=O)c4ccc5c(c4)OCCO5)sc3c2s1 | 28 | 418*[fluorescence artefact?] | i | 24 | 62*[fluorescence artefact?] | 44
Nc1c(Br)cc2oc(-c3ccccc3)nc2c1Br | 76* | 119 | nt | 52* | 1 | 9
O=c1nc2n3ccccc3ncc-2s1 | nt | nt | i | nt | nt | nt
O=C(c1ccc(Cl)cc1)N1CCN(c2ccc([N+](=O)[O-])c(NCc3ccccc3)c2)CC1 | nt | nt | i | nt | nt | nt
O=C(Nc1ccc(O)cc1)C1CC=CCC1 (configuration not stated) | nt | 18 | nt | nt | 44 | 68*
O=C(Nc1cccc(C(F)(F)F)c1)c1cc2ncc(Br)cn2n1 | nt | 124 | nt | nt | 45 | 47
COC(=O)c1ccc2c(=O)n(CCCCCC(=O)NCc3ccccc3)c(=O)[nH]c2c1 | nt | 72 | nt | nt | 85*[fluorescence artefact?] | 52*[fluorescence artefact?]
CC1CCCC(C)N1C(=O)c1cc(-c2cccs2)on1 (configuration not stated) | 29 | 106 | i | 61* | 17 | -1
c1ccc(CSc2ncnc3c2oc2ccccc23)cc1 | nt | 107 | nt | nt | 26 | 12
CCC(CC)C(=O)NCCc1cc2c(C)ccc(C)c2[nH]c1=O | 10 | 105 | i | -3 | 54*[fluorescence artefact?] | 2
COC(=O)Cn1c(C)nc2ccccc21 | nt | 97 | nt | nt | 1 | -13
O=C(Nc1nccs1)c1cccc(Br)c1 | nt | nt | i | nt | nt | nt
COc1nc(C)ccc1-c1noc(-c2ccccn2)n1 | 22 | 120 | i | 61* | -4 | -14
COc1ccc(C(=O)Nc2cc(C)c3c(=O)oc4ccccc4c3n2)cc1 | nt | 143 | nt | nt | 53*[fluorescence artefact?] | 29
SMILES | SF1 activator | ERa SRC1 pot | BAP1 inh | RORa activator | ERa coact inh | ERb SRC1 inh
CC(=O)NC1Sc2ccccc2N=C1c1ccccc1 (configuration not stated) | 59* | 92 | i | 42 | -6 | 4
Cn1c(=O)oc2cc(S(=O)(=O)N3CCCC(C(=O)NC4CCCc5ccccc54)C3)ccc21 (configuration not stated) | nt | 80 | nt | nt | 16 | 51*[fluorescence artefact?]
Cn1c(=O)c2ncn(CC(=O)Nc3ccc4oc(-c5cccc6ccccc56)nc4c3)c2n(C)c1=O | 10 | 44 | i | -6 | 75*[fluorescence artefact?] | 36
CCN(C)c1ccc(/C=N\n2nnnc2N)cc1 | 87* | nt | nt | 67* | nt | nt
CCOC(=O)C1=C(C)NC(=O)NC1c1ccc(OC)c(Cl)c1 (configuration not stated) | -9 | 119 | i | -14 | 2 | -9
O=C(Nc1ccc2c(c1)OCO2)c1cccc(F)c1 | 21 | 116 | i | 52* | 3 | -8
CCc1cccc2c(C(=O)Cn3nnc(-c4ccc(OC)c(OC)c4)n3)c[nH]c12 | nt | 103 | nt | nt | 62* | 27
CN1C(=O)c2oc3ccccc3c(=O)c2C1c1ccccn1 (configuration not stated) | -17 | 101 | i | 8 | 0 | 5

Source: PubChem BioAssay
